Data from BindingDB's records for doi:10.1016/j.bmcl.2005.07.045 (Shanghai Second Medical University, 2005).
pEC50: −log10 of the molar value.

Target: Muscarinic acetylcholine receptor M1/M2/M3/M4/M5
Experiment: Agonistic activity against Muscarinic acetylcholine receptor of guinea pig ileal longitudinal muscle
Procedure, shortened: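 Ileal longitudinal muscle strips (1.5 cm) in 10 ml organ baths under 500 mg tension, equilibrated 30 min with bath fluid changed every 10 min. Isotonic contractions recorded during cumulative addition, about 3-fold concentration steps once each response is steady. Response expressed as percent of carbachol maximum. pEC50 determined graphically from dose–response curves, mean of three tests, t test.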

Row | Compound | pEC50
1 | CCCC(=O)OC1CC2CC(OC(C)=O)C(C1)N2C (centres undefined) | 5.30
2 | CC(=O)OC1CC2CCC(C1)N2C (centres undefined) | 4.10
3 | CC(=O)OC1CC2CC(OS(=O)(=O)c3ccc([N+](=O)[O-])cc3)CC1N2C (centres undefined) | 7.35
4 | CCCCCCC(=O)OC1CC2CC(OC(C)=O)C(C1)N2C (centres undefined) | 7.57
5 | CN1C2CC(=O)CC1C(O)C2 (centres undefined) | 3.39
6 | CC(=O)OC1CC2NC1CCC2O (centres undefined) | 7.10
7 | CCC(=O)OC1CC2CC(OC(=O)CC)C(C1)N2C (centres undefined) | 4.37
8 | CCCCCC(=O)OC1CC2CC(OC(C)=O)C(C1)N2C (centres undefined) | 8.19
9 | CC(=O)OC1CC2CC(OC(C)=O)C(C1)N2C (centres undefined) | 5.35
10 | CCCCCC(=O)OC1CC2CC(OC(=O)CCCCC)C(C1)N2C (centres undefined) | 8.32
11 | COc1ccc(C(=O)OC2CC3CC(OC(C)=O)C(C2)N3C)cc1 (centres undefined) | 4.52
12 | CC(=O)OC1CC2CCCC1N2C (centres undefined) [Acetic acid 8-methyl-8-aza-bicyclo[3.2.1]oct-6-yl ester] | 4.61
13 | COc1ccc(S(=O)(=O)OC2CC3CC(OC(C)=O)C(C2)N3C)cc1 (centres undefined) | 7.03
14 | CC(=O)OC1CC2CC(OC(=O)c3ccc(C)cc3)CC1N2C (centres undefined) | 5.36
15 | CC(=O)OC1CC2CC(OC(=O)/C=C\c3ccccc3)CC1N2C (centres undefined) | 3.93
16 | CC(=O)OC1CC2CC(OC(=O)/C=C\c3ccccc3)CC1N2 (centres undefined) | 5.70
17 | CC(=O)OC1CC2CC(=O)CC1N2C (centres undefined) | 4.83
18 | CC(=O)OC1CC2CC(OS(=O)(=O)c3ccc(C)cc3)CC1N2C (centres undefined) | 6.98
19 | CC(=O)OC1CC2CC(Cl)CC1N2C (centres undefined) | 4.94
20 | CC(=O)OC1CC2CCCC1N2 (centres undefined) [Acetic acid 8-aza-bicyclo[3.2.1]oct-6-yl ester] | 8.21
21 | CCCCCCCCCC(=O)OC1CC2CC(OC(C)=O)C(C1)N2C (centres undefined) | 6.58
22 | CC(=O)OC1CC2CC(OS(=O)(=O)c3cccc(C)c3)CC1N2C (centres undefined) | 7.05
23 | CCCCCCCC(=O)OC1CC2CC(OC(C)=O)C(C1)N2C (centres undefined) | 8.76
24 | CC(=O)OC1CC2CC(OS(=O)(=O)c3ccccc3)CC1N2C (centres undefined) | 7.30
